# Marks after values point to notes of the source that are not given here.
# What was measured:
# [1] = system: Human PBMCs containing naïve Vγ9Vδ2 T cells; assay: IFN-γ production of PBMCs by ELISA; type: cell-based; conditions: for EC50: Homo sapiens, PBMC, 48 h, read-out: IFN-γ EC50 (μM) with 95% CI
# [2] = system: Vγ9Vδ2 T cells; assay: Vγ9Vδ2 T cell proliferation assay; type: cell-based, human; conditions: for T cell expansion above non-stimulated baseline: positive controls at 0.1 μM; for signs of Vγ9Vδ2 T cell stimulation: proliferation assay, Supplemental Figure S1C–D
# [3] = target: wt-BFI domain of BTN3A1 (Homo sapiens, UniProt O00481); assay: GDP-BODIPY fluorescence polarization competitive binding assay, wt-BFI; conditions: n ≥ 3
# [4] = target: BTN3A1 BFI(W421A) (Homo sapiens, UniProt O00481, W421A); assay: GDP-BODIPY fluorescence polarization competitive binding assay, BFI; conditions: n ≥ 3
# [5] = target: BTN3A1 BFI(M424A) (Homo sapiens, UniProt O00481, M424A); assay: as above; conditions: n ≥ 3, ambiguous, approximate slope estimated by GraphPad
# [6] = target: BTN3A1 BFI(R442A) (Homo sapiens, UniProt O00481, R442A); assay: as above; conditions: n ≥ 3
# [7] = target: BTN3A1 BFI(R448A) (Homo sapiens, UniProt O00481, R448A); assay: as above; conditions: n ≥ 3
# [8] = target: BTN3A1 BFI(R499A) (Homo sapiens, UniProt O00481, R499A); assay: as above; conditions: n ≥ 3
# [9] = target: BFI; conditions: read-out: ITC Kd for BFI; previous ITC experiments; cited from earlier work
# [10] = system: Vγ9Vδ2 T cells; conditions: read-out: Proliferation EC50 (μM) with 95% CI; footnote a; ref Hsiao 2014; cited from earlier work
# [11] = target: BTN3A1; conditions: previously reported ITC experiments; no reference given; cited from earlier work
# [12] = system: peripheral blood mononuclear cells (PBMCs); assay: Ligand uptake: disappearance of prodrug from media incubated with PBMCs; type: in vitro ADME; conditions: 10 μM with PBMCs, 24 hours, 37 °C
# Summary of the method: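 PBMCs at 1,000,000 cells/mL in T cell media were incubated at 37 °C with test prodrug at 10 μM final, or with media alone. Samples were taken at 0, 6, 24 and 48 h and spun. The supernatant was mixed with acetonitrile, re-spun and stored at −20 °C. UPLC-MS used a C18 column with a 25–80% acetonitrile gradient over 8 min. The integrated molecular-ion signal was expressed relative to t = 0.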
# [13] = dose-response, 48 hours, concentration not given
# BTN3A1 BFI(M424A), sequence (O00481 272-513 M424A limits assumed): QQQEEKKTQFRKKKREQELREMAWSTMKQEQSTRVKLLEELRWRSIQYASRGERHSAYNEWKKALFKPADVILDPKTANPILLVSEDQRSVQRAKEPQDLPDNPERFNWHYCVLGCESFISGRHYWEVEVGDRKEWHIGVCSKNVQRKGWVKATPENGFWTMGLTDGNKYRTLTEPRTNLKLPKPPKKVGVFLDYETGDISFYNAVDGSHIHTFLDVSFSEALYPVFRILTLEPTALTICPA
# BTN3A1 BFI(R448A), sequence (O00481 272-513 R448A limits assumed): as the sequence (O00481 272-513 M424A limits assumed) above, with A153M, R177A counted along it
# BTN3A1 BFI(W421A), sequence (O00481 272-513 W421A limits assumed): as the sequence (O00481 272-513 M424A limits assumed) above, with W150A, A153M counted along it
# BTN3A1 BFI(R442A), sequence (O00481 272-513 R442A limits assumed): as the sequence (O00481 272-513 M424A limits assumed) above, with A153M, R171A counted along it
# BTN3A1 BFI(R499A), sequence (O00481 272-513 R499A limits assumed): as the sequence (O00481 272-513 M424A limits assumed) above, with A153M, R228A counted along it
# wt-BFI domain of BTN3A1, sequence (O00481 272-513 limits assumed): as the sequence (O00481 272-513 M424A limits assumed) above, with A153M counted along it
smiles,measurement,setting,value
"O=P(O)(O)C(O)(Cn1ccnc1)P(=O)(O)O [Compound 4, zoledronate]",stimulation of IFN-γ production,[1]; [13],Neither zoledronate (4) nor sodium diphosphate stimulated IFN-γ production
"C/C(=C\COP(=O)(O)OP(=O)(O)O)CO [Compound 1, (E)-4-hydroxy-3-methyl-but-2-enyl diphosphate]",T cell expansion above non-stimulated baseline,[2],significantly expanded T cells
same,Probe displacement (mP) range with 95% CI,[3],30.6 (25 – 36) mP
same,Probe displacement (mP) range with 95% CI,[4],56.7 (40 – 73) ^* mP
same,Probe displacement (mP) range with 95% CI,[5],59.1^a (38 – 81) ^* mP
same,Probe displacement (mP) range with 95% CI,[6],19.4 (13 – 26) mP
same,Probe displacement (mP) range with 95% CI,[7],26.2 (12 – 40) mP
same,Probe displacement (mP) range with 95% CI,[8],55.0 (21 – 78) ^* mP
same,Kd,[9],2.36 µM
C/C(=C\CCP(=O)(O)O)CO [Compound 5],EC50,[10],4 µM
same,ITC dissociation constant (Kd),[11],not calculable
C/C(=C\CCP(=O)(CP(=O)(OCOC(=O)C(C)(C)C)OCOC(=O)C(C)(C)C)OCOC(=O)C(C)(C)C)CO (centres unmarked) [Compound 8],IFN-γ potency of prodrug 8 relative to its salt 7,[1],100 times
same,EC50,[1],> 1 µM
C/C(=C\CCP(=O)(O)CP(=O)(O)O)CO [Compound 7],stimulation of IFN-γ production at 100 μM,"[1]; 100 μM, 48 hours",did stimulate IFN-γ production
same,EC50,[1],> 100 µM
"COP(=O)(CCCC/C=C(\C)CO)OC [Compound 15, Dimethyl (E)-(7-hydroxy-6-methylhept-5-en-1-yl) phosphonate]",signs of Vγ9Vδ2 T cell stimulation,[2],neither intermediate 14 nor 15 displayed signs of Vγ9Vδ2 T cell stimulation
"C/C(=C\CCCCP(=O)(OCOC(=O)C(C)(C)C)OCOC(=O)C(C)(C)C)CO [Compound 11, (E)-(((7-hydroxy-6-methylhept-5-en-1-yl)phosphoryl)bis(oxy))bis(methylene) bis(2,2-dimethylpropanoate)]",stimulation of T cell proliferation,[2]; concentrations up to 100 μM,neither prodrug 11 nor salt 10 (Supplemental Figure S1B) stimulated T cell proliferation
same,stimulation of IFN-γ production,"[1]; concentrations up to 100 μM, 48 hours",did not stimulate
same,parent ion detected in media relative to t = 0,[12],less than 1%
"O=P([O-])([O-])OP(=O)([O-])[O-].[Na+].[Na+].[Na+].[Na+] [NaPP, sodium diphosphate]",stimulation of IFN-γ production,[1]; [13],Neither zoledronate (4) nor sodium diphosphate stimulated IFN-γ production
C/C(=C\CCP(=O)(OCOC(=O)C(C)(C)C)OCOC(=O)C(C)(C)C)CO [Compound 6],T cell expansion above non-stimulated baseline,[2],significantly expanded T cells
same,parent ion detected in media relative to t = 0,[12],less than 1%
"CC(C)=CCCCCP(=O)(OCOC(=O)C(C)(C)C)OCOC(=O)C(C)(C)C [Compound 14, (((6-Methylhept-5-en-1-yl)phosphoryl)bis(oxy))bis(methylene) bis(2,2-dimethylpropanoate)]",signs of Vγ9Vδ2 T cell stimulation,[2],neither intermediate 14 nor 15 displayed signs of Vγ9Vδ2 T cell stimulation

# Reference: article PMC7701984 (Journal of medicinal chemistry, 2019)
